Measurements taken from ChEMBL document CHEMBL3853327 (J Med Chem, 2016).

Molecular target: not listed separately
Test: Inhibition of recombinant wild type HIV1 reverse transcriptase using DIG-dUTP/biotin-dUTP/dTTP assessed as suppression of biotin-dUTP incorporation after 1 hr by ELISA
Parameters: species or system Human immunodeficiency virus 1
Conditions: not given
In short: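 Recombinant WT HIV-1 RT in a Roche colorimetric kit: template plus DIG-dUTP, biotin-dUTP and dTTP, ±inhibitor, 1 h at 37 °C. Product captured on streptavidin plate 1 h at 37 °C, anti-DIG-POD 1 h at 37 °C, ABTS developed at 25 °C, read at OD405. IC50 is the concentration inhibiting biotin-dUTP incorporation by 50%.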

Compound | IC50 [nM]
Cc1cc(C)c(Oc2nc(NC3CCN(Cc4ccncc4)CC3)nc3ccsc23)c(C)c1 | 210
Cc1cc(C#N)cc(C)c1Oc1nc(NC2CCN(Cc3ccncc3)CC2)nc2ccsc12 | 1300

Test system: Human immunodeficiency virus 1
Test: Fold resistance, ratio of IC50 for recombinant HIV1 reverse transcriptase K103N/Y181C double mutant to IC50 for wild type HIV1 reverse transcriptase
Conditions: not given
In short: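 Ratio of mutant to WT IC50. Recombinant WT and K103N/Y181C RT were assayed with a kit: template plus DIG-dUTP, biotin-dUTP and dTTP, with or without inhibitor, 1 h at 37 °C. Product was captured on streptavidin, detected with anti-DIG-POD and ABTS, and read at 405 nm. IC50 is the concentration inhibiting biotin-dUTP incorporation by 50%.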

Compound | Ratio IC50
Cc1cc(C)c(Oc2nc(NC3CCN(Cc4ccncc4)CC3)nc3ccsc23)c(C)c1 | 6
Cc1cc(C#N)cc(C)c1Oc1nc(NC2CCN(Cc3ccncc3)CC2)nc2ccsc12 | 2.87

Test system: Human immunodeficiency virus 1
Test: Antiviral activity against HIV1 3B harboring reverse transcriptase F227L/V106A double mutant infected in human MT4 cells assessed as protection against virus induced cytotoxicity after 5 days by MTT assay
Assay type: functional, cell-based
Conditions: Human immunodeficiency virus 1, 3B, MT4, 120 h
In short: (§1)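 MTT cytopathicity assay in MT-4 cells (6 × 10^5 cells/mL). Compounds serially diluted 5-fold in triplicate wells, run in parallel on infected and mock-infected cells. Virus added at 100−300 CCID50 per well. Viability read spectrophotometrically at 540 and 690 nm after 5 days, using the median OD of three wells. EC50 is the concentration giving 50% protection from viral cytopathogenicity.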

Compound | EC50 [nM]
Cc1cc(C)c(Oc2nc(NC3CCN(Cc4ccncc4)CC3)nc3ccsc23)c(C)c1 | 133
Cc1cc(C#N)cc(C)c1Oc1nc(NC2CCN(Cc3ccncc3)CC2)nc2ccsc12 | 130

Test system: not listed separately
Test: Selectivity index, ratio of CC50 for human mock-infected MT4 cells to EC50 for HIV1 3B harboring reverse transcriptase F227L/V106A double mutant infected in human MT4 cells
Assay type: toxicity, cell-based
Conditions: MT4 cells (mock-infected for CC50, HIV-1 infected for EC50)
In short: (§2)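 Selectivity index is CC50/EC50. CC50 is the concentration that reduces OD540 of mock-infected MT-4 cells by 50% in the 5-day MTT assay. EC50 is the 50% protection from virus-induced cytopathicity, measured in parallel on infected wells.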

Compound | selectivity ratio
Cc1cc(C)c(Oc2nc(NC3CCN(Cc4ccncc4)CC3)nc3ccsc23)c(C)c1 | 42
Cc1cc(C#N)cc(C)c1Oc1nc(NC2CCN(Cc3ccncc3)CC2)nc2ccsc12 | 159

Test system: not listed separately
Test: Selectivity index, ratio of CC50 for human mock-infected MT4 cells to EC50 for HIV1 3B harboring reverse transcriptase K103N mutant infected in human MT4 cells
Assay type: toxicity, cell-based
Conditions: MT4 cells (mock-infected for CC50, HIV-1 infected for EC50)
In short: as §2

Compound | selectivity ratio
Cc1cc(C)c(Oc2nc(NC3CCN(Cc4ccncc4)CC3)nc3ccsc23)c(C)c1 | 777
Cc1cc(C#N)cc(C)c1Oc1nc(NC2CCN(Cc3ccncc3)CC2)nc2ccsc12 | 2090

Test system: Human immunodeficiency virus 1
Test: Antiviral activity against HIV1 3B harboring reverse transcriptase Y188L mutant infected in human MT4 cells assessed as protection against virus induced cytotoxicity after 5 days by MTT assay
Assay type: functional, cell-based
Conditions: Human immunodeficiency virus 1, 3B, MT4, 120 h
In short: as §1

Compound | EC50 [nM]
Cc1cc(C)c(Oc2nc(NC3CCN(Cc4ccncc4)CC3)nc3ccsc23)c(C)c1 | 37.1
Cc1cc(C#N)cc(C)c1Oc1nc(NC2CCN(Cc3ccncc3)CC2)nc2ccsc12 | 55.3

Test system: Human immunodeficiency virus 1
Test: Antiviral activity against HIV1 3B harboring reverse transcriptase Y181C mutant infected in human MT4 cells assessed as protection against virus induced cytotoxicity after 5 days by MTT assay
Assay type: functional, cell-based
Conditions: Human immunodeficiency virus 1, 3B, MT4, 120 h
In short: as §1, with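 “wells.” for “wells. EC50 is the concentration giving 50% protection from viral cytopathogenicity.”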

Compound | EC50 [nM]
Cc1cc(C)c(Oc2nc(NC3CCN(Cc4ccncc4)CC3)nc3ccsc23)c(C)c1 | 24.6
Cc1cc(C#N)cc(C)c1Oc1nc(NC2CCN(Cc3ccncc3)CC2)nc2ccsc12 | 42.7

Test system: not listed separately
Test: Antiviral activity against HIV2 ROD harboring reverse transcriptase infected in human MT4 cells assessed as protection against virus induced cytotoxicity after 5 days by MTT assay
Assay type: functional, cell-based, Human immunodeficiency virus type 2 (ISOLATE ROD)
Conditions: Human immunodeficiency virus 2, MT4, 120 h
In short: as §1

Compound | EC50 [µM]
Cc1cc(C)c(Oc2nc(NC3CCN(Cc4ccncc4)CC3)nc3ccsc23)c(C)c1 | > 5.65
Cc1cc(C#N)cc(C)c1Oc1nc(NC2CCN(Cc3ccncc3)CC2)nc2ccsc12 | > 20.6

Test system: not listed separately
Test: Cytotoxicity against human mock-infected MT4 cells assessed as reduction in cell viability after 5 days by MTT assay
Assay type: toxicity, cell-based
Conditions: not given
In short: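 Mock-infected MT-4 cells (6 × 10^5 cells/mL at seeding) with serial 5-fold compound dilutions in triplicate wells. Viability read by MTT after 5 days, absorbance at 540 and 690 nm, median OD of three wells. CC50 is the concentration reducing OD540 of mock-infected cells by 50%.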

Compound | CC50 at 120 h [µM]
Cc1cc(C)c(Oc2nc(NC3CCN(Cc4ccncc4)CC3)nc3ccsc23)c(C)c1 | 5.65
Cc1cc(C#N)cc(C)c1Oc1nc(NC2CCN(Cc3ccncc3)CC2)nc2ccsc12 | 20.6

Molecular target: Human immunodeficiency virus type 1 reverse transcriptase (Human immunodeficiency virus 1, UniProt Q72547, K103N/Y181C)
Test: Inhibition of recombinant HIV1 reverse transcriptase K103N/Y181C double mutant using DIG-dUTP/biotin-dUTP/dTTP assessed as suppression of biotin-dUTP incorporation after 1 hr by ELISA
Conditions: not given

Compound | IC50 [nM]
Cc1cc(C)c(Oc2nc(NC3CCN(Cc4ccncc4)CC3)nc3ccsc23)c(C)c1 | 1260
Cc1cc(C#N)cc(C)c1Oc1nc(NC2CCN(Cc3ccncc3)CC2)nc2ccsc12 | 3740

Test system: Human immunodeficiency virus 1
Test: Antiviral activity against HIV1 3B harboring reverse transcriptase L100I mutant infected in human MT4 cells assessed as protection against virus induced cytotoxicity after 5 days by MTT assay
Assay type: functional, cell-based
Conditions: Human immunodeficiency virus 1, 3B, MT4, 120 h
In short: as §1

Compound | EC50 [nM]
Cc1cc(C)c(Oc2nc(NC3CCN(Cc4ccncc4)CC3)nc3ccsc23)c(C)c1 | 56.1
Cc1cc(C#N)cc(C)c1Oc1nc(NC2CCN(Cc3ccncc3)CC2)nc2ccsc12 | 81.6

Test system: not listed separately
Test: Selectivity index, ratio of CC50 for human mock-infected MT4 cells to EC50 for HIV1 RES056 harboring reverse transcriptase K103N/Y181C double mutant infected in human MT4 cells
Assay type: toxicity, cell-based
Conditions: MT4 cells (mock-infected for CC50, HIV-1 infected for EC50)
In short: as §2

Compound | selectivity ratio
Cc1cc(C)c(Oc2nc(NC3CCN(Cc4ccncc4)CC3)nc3ccsc23)c(C)c1 | 27
Cc1cc(C#N)cc(C)c1Oc1nc(NC2CCN(Cc3ccncc3)CC2)nc2ccsc12 | 32

Test system: not listed separately
Test: Selectivity index, ratio of CC50 for human mock-infected MT4 cells to EC50 for HIV1 3B harboring reverse transcriptase Y181C mutant infected in human MT4 cells
Assay type: toxicity, cell-based
Conditions: MT4 cells (mock-infected for CC50, HIV-1 infected for EC50)
In short: as §2

Compound | selectivity ratio
Cc1cc(C)c(Oc2nc(NC3CCN(Cc4ccncc4)CC3)nc3ccsc23)c(C)c1 | 230
Cc1cc(C#N)cc(C)c1Oc1nc(NC2CCN(Cc3ccncc3)CC2)nc2ccsc12 | 483

Test system: Human immunodeficiency virus 1
Test: Antiviral activity against wild type HIV1 3B harboring reverse transcriptase infected in human MT4 cells assessed as protection against virus induced cytotoxicity after 5 days by MTT assay
Assay type: functional, cell-based
Conditions: Human immunodeficiency virus 1, 3B, MT4, 120 h
In short: as §1, with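 “wells.” for “wells. EC50 is the concentration giving 50% protection from viral cytopathogenicity.”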

Compound | EC50 [nM]
Cc1cc(C)c(Oc2nc(NC3CCN(Cc4ccncc4)CC3)nc3ccsc23)c(C)c1 | 7.6
Cc1cc(C#N)cc(C)c1Oc1nc(NC2CCN(Cc3ccncc3)CC2)nc2ccsc12 | 10.3

Test system: not listed separately
Test: Selectivity index, ratio of CC50 for human mock-infected MT4 cells to EC50 for HIV1 3B harboring reverse transcriptase L100I mutant infected in human MT4 cells
Assay type: toxicity, cell-based
Conditions: MT4 cells (mock-infected for CC50, HIV-1 infected for EC50)
In short: as §2

Compound | selectivity ratio
Cc1cc(C)c(Oc2nc(NC3CCN(Cc4ccncc4)CC3)nc3ccsc23)c(C)c1 | 101
Cc1cc(C#N)cc(C)c1Oc1nc(NC2CCN(Cc3ccncc3)CC2)nc2ccsc12 | 253

Test system: not listed separately
Test: Selectivity index, ratio of CC50 for human mock-infected MT4 cells to EC50 for HIV1 3B harboring reverse transcriptase E138K mutant infected in human MT4 cells
Assay type: toxicity, cell-based
Conditions: MT4 cells (mock-infected for CC50, HIV-1 infected for EC50)
In short: as §2

Compound | selectivity ratio
Cc1cc(C)c(Oc2nc(NC3CCN(Cc4ccncc4)CC3)nc3ccsc23)c(C)c1 | 270
Cc1cc(C#N)cc(C)c1Oc1nc(NC2CCN(Cc3ccncc3)CC2)nc2ccsc12 | 489

Test system: not listed separately
Test: Selectivity index, ratio of CC50 for human mock-infected MT4 cells to EC50 for HIV1 3B harboring reverse transcriptase Y188L mutant infected in human MT4 cells
Assay type: toxicity, cell-based
Conditions: MT4 cells (mock-infected for CC50, HIV-1 infected for EC50)
In short: as §2

Compound | selectivity ratio
Cc1cc(C)c(Oc2nc(NC3CCN(Cc4ccncc4)CC3)nc3ccsc23)c(C)c1 | 152
Cc1cc(C#N)cc(C)c1Oc1nc(NC2CCN(Cc3ccncc3)CC2)nc2ccsc12 | 373

Test system: Human immunodeficiency virus 1
Test: Antiviral activity against HIV1 3B harboring reverse transcriptase K103N mutant infected in human MT4 cells assessed as protection against virus induced cytotoxicity after 5 days by MTT assay
Assay type: functional, cell-based
Conditions: Human immunodeficiency virus 1, 3B, MT4, 120 h
In short: as §1

Compound | EC50 [nM]
Cc1cc(C)c(Oc2nc(NC3CCN(Cc4ccncc4)CC3)nc3ccsc23)c(C)c1 | 7.3
Cc1cc(C#N)cc(C)c1Oc1nc(NC2CCN(Cc3ccncc3)CC2)nc2ccsc12 | 9.9

Test system: not listed separately
Test: Selectivity index, ratio of CC50 for human mock-infected MT4 cells to EC50 for wild type HIV1 3B harboring reverse transcriptase infected in human MT4 cells
Assay type: toxicity, cell-based
Conditions: MT4 cells (mock-infected for CC50, HIV-1 infected for EC50)
In short: as §2

Compound | selectivity ratio
Cc1cc(C)c(Oc2nc(NC3CCN(Cc4ccncc4)CC3)nc3ccsc23)c(C)c1 | 747
Cc1cc(C#N)cc(C)c1Oc1nc(NC2CCN(Cc3ccncc3)CC2)nc2ccsc12 | 2000

Test system: Human immunodeficiency virus 1
Test: Antiviral activity against HIV1 3B harboring reverse transcriptase E138K mutant infected in human MT4 cells assessed as protection against virus induced cytotoxicity after 5 days by MTT assay
Assay type: functional, cell-based
Conditions: Human immunodeficiency virus 1, 3B, MT4, 120 h
In short: as §1

Compound | EC50 [nM]
Cc1cc(C)c(Oc2nc(NC3CCN(Cc4ccncc4)CC3)nc3ccsc23)c(C)c1 | 20.9
Cc1cc(C#N)cc(C)c1Oc1nc(NC2CCN(Cc3ccncc3)CC2)nc2ccsc12 | 42.2
